According to ChEMBL document CHEMBL4680287, “Ibrexafungerp: An orally active β-1,3-glucan synthesis inhibitor” (Bioorg Med Chem Lett, 2021):
Values after ≈ are worked out from the molar mass of the structure shown.

Key:
Candida albicans [1] = experiment: Antifungal activity against Candida albicans MY1055 assessed as fungal growth inhibition measured after 24 hrs in presence of 50% mouse serum by liquid microdilution method; format: functional
Procedure, shortened: (§1)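 Broth microdilution per CLSI protocols in RPMI medium. Read-out is the MIC, the lowest concentration completely inhibiting fungal growth. Run without serum and with added serum.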

Aspergillus fumigatus = experiment: Antifungal activity against Aspergillus fumigatus MF5668 assessed inhibition of fungal growth by measuring morphological changes measured after 24 hrs by microscopy; format: functional; conditions: read-out: MEC
Procedure, shortened: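 Microdilution per CLSI protocols in RPMI medium. Read-out is the minimum effective concentration (MEC). Run without serum and with 50% human serum.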

Candida albicans [2] = experiment: Antifungal activity against Candida albicans MY1055 infected in DBA/2 mouse model of disseminated candidiasis assessed as reduction in fungal burden in kidney by measuring log change in colony forming units at 6.25 mg/kg, po bid for 7 days by TOKA; format: functional; conditions: time 7 day
Procedure, shortened: (§2)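 Murine disseminated candidiasis model (TOKA) in mice challenged with C. albicans MY1055 at 2.44 x 10^4 CFU/mouse. Dosed PO, or IP where stated. Kidneys collected aseptically 7 days after challenge and CFUs/g counted. Change in log CFU/g is relative to sham-treated controls; significance by two-tailed t test. Clearance is the percentage of kidneys below the detection limit.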

Candida albicans [3] = experiment: Antifungal activity against Candida albicans MY1055 assessed as fungal growth inhibition measured after 24 hrs by liquid microdilution method; format: functional; procedure, shortened: as §1
[4] = Inhibition of beta-1,3-glucan synthase in Candida albicans MY1055 microsomal membrane assessed as inhibition of TCA-insoluble material formation using UDP-[3H]-glucose as substrate incubated for 2 hrs in presence of GTP by radioactivity-based assay; format: microsomes, Microsome
Procedure, shortened: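 GS IC50 measured using Candida albicans MY1055 microsomal membrane fragments as the enzyme source.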

Candida albicans [5] = experiment: Antifungal activity against Candida albicans MY1055 infected in DBA/2 mouse model of disseminated candidiasis assessed as reduction in fungal burden in kidney by measuring log change in colony forming units at 12.5 mg/kg, po bid for 7 days by TOKA; format: functional; conditions: time 7 day; procedure, shortened: as §2
Candida albicans [6] = experiment: Antifungal activity against Candida albicans MY1055 infected in DBA/2 mouse model of disseminated candidiasis assessed as reduction in fungal burden in kidney by measuring log change in colony forming units at 25 mg/kg, po bid for 7 days by TOKA; format: functional; conditions: time 7 day; procedure, shortened: as §2
[7] = Dose normalized AUC in po dosed mouse; format: ADME, organism-based; conditions: in vivo
[8] = Oral bioavailability in mouse; format: ADME, organism-based; conditions: in vivo
Procedure, shortened: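 Oral bioavailability calculated as oral AUC normalized to the IV dose, divided by the IV AUC.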

SMILES | MIC (Candida albicans [1]) | MIC (Candida albicans [3]) | IC50 [4] | AUC/dose [7] | bioavailability [8] | minimal effective concentration (Aspergillus fumigatus) | Activity (Candida albicans [2]) | Activity (Candida albicans [5]) | Activity (Candida albicans [6])
CC(C)[C@@H](C)[C@@]1(C)CC[C@]2(C)[C@H]3CC[C@@H]4[C@@]5(COC[C@@]4(C)[C@@H](OC[C@H](N)C(C)(C)C)[C@H](n4ncnc4-c4ccncc4)C5)C3=CC[C@@]2(C)[C@@H]1C(=O)O | 2 µg/mL | 0.25 µg/mL (≈ 0.349 µM) | 0.007 µg/mL | – | – | < 0.03 µg/mL | -1 deltalog10CFU | -2.4 deltalog10CFU | -2.6 deltalog10CFU
CC(C)[C@@H](C)[C@@]1(C)CC[C@]2(C)[C@H]3CC[C@@H]4[C@@]5(COC[C@@]4(C)[C@@H](OC[C@](C)(N)C(C)C)[C@H](n4ncnc4C4CC4)C5)C3=CC[C@@]2(C)[C@@H]1C(=O)O | 16 µg/mL | 0.125 µg/mL (≈ 0.184 µM) | 0.006 µg/mL | – | – | 0.008 µg/mL | – | – | –
CC(C)[C@@H](C)[C@@]1(C)CC[C@]2(C)[C@H]3CC[C@@H]4[C@@]5(COC[C@@]4(C)[C@@H](OC[C@](C)(N)C(C)C)[C@H](n4ncnc4-c4ccccc4F)C5)C3=CC[C@@]2(C)[C@@H]1C(=O)O | 8 µg/mL | 0.5 µg/mL (≈ 0.682 µM) | – | – | – | < 0.03 µg/mL | – | – | –
CC(C)[C@@H](C)[C@@]1(C)CC[C@]2(C)[C@H]3CC[C@@H]4[C@@]5(COC[C@@]4(C)[C@@H](OC[C@](C)(N)C(C)C)[C@H](n4ncnc4-c4ccncn4)C5)C3=CC[C@@]2(C)[C@@H]1C(=O)O | 4 µg/mL | < 0.03 µg/mL | 0.005 µg/mL | 2.38 µM·kg·h/mg | 43% | < 0.03 µg/mL | – | – | –
CCCc1ncnn1[C@@H]1C[C@@]23COC[C@](C)([C@@H]2CC[C@H]2C3=CC[C@@]3(C)[C@H](C(=O)O)[C@@](C)([C@H](C)C(C)C)CC[C@]23C)[C@H]1OC[C@](C)(N)C(C)C | 16 µg/mL | 8 µg/mL (≈ 11.7 µM) | 0.003 µg/mL | – | – | < 0.03 µg/mL | – | – | –
CC(C)[C@@H](C)[C@@]1(C)CC[C@]2(C)[C@H]3CC[C@@H]4[C@@]5(COC[C@@]4(C)[C@@H](OC[C@](C)(N)C(C)C)[C@H](n4ncnc4-c4ccc(F)cc4)C5)C3=CC[C@@]2(C)[C@@H]1C(=O)O | 8 µg/mL | 0.25 µg/mL (≈ 0.341 µM) | 0.011 µg/mL | – | – | < 0.03 µg/mL | – | – | –
CCC(N)(CC)CO[C@H]1[C@H](n2ncnc2-c2ccncc2)C[C@@]23COC[C@]1(C)[C@@H]2CC[C@H]1C3=CC[C@@]2(C)[C@H](C(=O)O)[C@@](C)([C@H](C)C(C)C)CC[C@]12C | 1 µg/mL | 0.06 µg/mL (≈ 0.0838 µM) | 0.001 µg/mL | – | – | < 0.03 µg/mL | -1.3 deltalog10CFU | -2.3 deltalog10CFU | -3.3 deltalog10CFU
Cc1ncnn1[C@@H]1C[C@@]23COC[C@](C)([C@@H]2CC[C@H]2C3=CC[C@@]3(C)[C@H](C(=O)O)[C@@](C)([C@H](C)C(C)C)CC[C@]23C)[C@H]1OC[C@](C)(N)C(C)C | 4 µg/mL | 0.25 µg/mL (≈ 0.383 µM) | 0.005 µg/mL | – | – | 0.03 µg/mL | – | – | –
CC(C)[C@@H](C)[C@@]1(C)CC[C@]2(C)[C@H]3CC[C@@H]4[C@@]5(COC[C@@]4(C)[C@@H](OC[C@](C)(N)C(C)C)[C@H](n4ncnc4-c4ncccn4)C5)C3=CC[C@@]2(C)[C@@H]1C(=O)O | 8 µg/mL | 0.25 µg/mL (≈ 0.349 µM) | 0.004 µg/mL | – | – | < 0.03 µg/mL | – | – | –
CC(C)[C@@H](C)[C@@]1(C)CC[C@]2(C)[C@H]3CC[C@@H]4[C@@]5(COC[C@@]4(C)[C@@H](OC[C@](C)(N)C(C)C)[C@H](n4cncn4)C5)C3=CC[C@@]2(C)[C@@H]1C(=O)O | 4 µg/mL | 0.25 µg/mL (≈ 0.391 µM) | 0.007 µg/mL | – | – | < 0.03 µg/mL | – | – | –
CCc1ncnn1[C@@H]1C[C@@]23COC[C@](C)([C@@H]2CC[C@H]2C3=CC[C@@]3(C)[C@H](C(=O)O)[C@@](C)([C@H](C)C(C)C)CC[C@]23C)[C@H]1OC[C@](C)(N)C(C)C | 8 µg/mL | 0.25 µg/mL (≈ 0.375 µM) | 0.01 µg/mL | – | – | < 0.03 µg/mL | – | – | –
COc1cc(-c2ncnn2[C@@H]2C[C@@]34COC[C@](C)([C@@H]3CC[C@H]3C4=CC[C@@]4(C)[C@H](C(=O)O)[C@@](C)([C@H](C)C(C)C)CC[C@]34C)[C@H]2OC[C@](C)(N)C(C)C)ccn1 | 4 µg/mL | 0.25 µg/mL (≈ 0.335 µM) | 0.008 µg/mL | – | – | < 0.03 µg/mL | – | – | –
COc1ccc(-c2ncnn2[C@@H]2C[C@@]34COC[C@](C)([C@@H]3CC[C@H]3C4=CC[C@@]4(C)[C@H](C(=O)O)[C@@](C)([C@H](C)C(C)C)CC[C@]34C)[C@H]2OC[C@](C)(N)C(C)C)cc1 | 8 µg/mL | 0.5 µg/mL (≈ 0.671 µM) | 0.015 µg/mL | – | – | < 0.03 µg/mL | – | – | –
CC(C)[C@@H](C)[C@@]1(C)CC[C@]2(C)[C@H]3CC[C@@H]4[C@@]5(COC[C@@]4(C)[C@@H](OC[C@](C)(N)c4ccccc4)[C@H](n4ncnc4-c4ccncc4)C5)C3=CC[C@@]2(C)[C@@H]1C(=O)O | 4 µg/mL | 0.25 µg/mL (≈ 0.333 µM) | 0.006 µg/mL | – | – | 0.125 µg/mL | -0.5 deltalog10CFU | -1.5 deltalog10CFU | -2.6 deltalog10CFU

Further lines, with some results ahead:

MIC (Candida albicans [1]) | MIC (Candida albicans [3]) | IC50 [4] | AUC/dose [7] | bioavailability [8] | SMILES | minimal effective concentration (Aspergillus fumigatus) | Activity (Candida albicans [2]) | Activity (Candida albicans [5]) | Activity (Candida albicans [6])
1 µg/mL | 0.25 µg/mL (≈ 0.342 µM) | 0.005 µg/mL | 0.59 µM·kg·h/mg | 21% | CN[C@@](C)(CO[C@H]1[C@H](n2ncnc2-c2cccnc2)C[C@@]23COC[C@]1(C)[C@@H]2CC[C@H]1C3=CC[C@@]2(C)[C@H](C(=O)O)[C@@](C)([C@H](C)C(C)C)CC[C@]12C)C(C)C | < 0.03 µg/mL | -1.1 deltalog10CFU | -2.4 deltalog10CFU | -3 deltalog10CFU
1 µg/mL | 0.06 µg/mL (≈ 0.0837 µM) | 0.006 µg/mL | 0.33 µM·kg·h/mg | 26% | CC(C)[C@@H](C)[C@@]1(C)CC[C@]2(C)[C@H]3CC[C@@H]4[C@@]5(COC[C@@]4(C)[C@@H](OC[C@](C)(N)C(C)C)[C@H](n4ncnc4-c4cncnc4)C5)C3=CC[C@@]2(C)[C@@H]1C(=O)O | < 0.03 µg/mL | -2.1 deltalog10CFU | -3 deltalog10CFU | -3 deltalog10CFU
4 µg/mL | 0.5 µg/mL (≈ 0.697 µM) | 0.004 µg/mL | – | – | CC(C)[C@@H](C)[C@@]1(C)CC[C@]2(C)[C@H]3CC[C@@H]4[C@@]5(COC[C@@]4(C)[C@@H](OC[C@](C)(N)C(C)C)[C@H](n4ncnc4-c4cnccn4)C5)C3=CC[C@@]2(C)[C@@H]1C(=O)O | < 0.03 µg/mL | – | – | –
8 µg/mL | 0.25 µg/mL (≈ 0.341 µM) | 0.011 µg/mL | – | – | CC(C)[C@@H](C)[C@@]1(C)CC[C@]2(C)[C@H]3CC[C@@H]4[C@@]5(COC[C@@]4(C)[C@@H](OC[C@](C)(N)C(C)C)[C@H](n4ncnc4-c4cccc(F)c4)C5)C3=CC[C@@]2(C)[C@@H]1C(=O)O | < 0.03 µg/mL | – | – | –
1 µg/mL | 0.03 µg/mL (≈ 0.0403 µM) | 0.002 µg/mL | 0.62 µM·kg·h/mg | – | CN[C@@](C)(CO[C@H]1[C@H](n2ncnc2-c2ccncc2)C[C@@]23COC[C@]1(C)[C@@H]2CC[C@H]1C3=CC[C@@]2(C)[C@H](C(=O)O)[C@@](C)([C@H](C)C(C)C)CC[C@]12C)C(C)(C)C | 0.008 µg/mL | -1.7 deltalog10CFU | -3.2 deltalog10CFU | -4.2 deltalog10CFU
32 µg/mL | 0.25 µg/mL (≈ 0.336 µM) | 0.011 µg/mL | – | – | COc1cccc(-c2ncnn2[C@@H]2C[C@@]34COC[C@](C)([C@@H]3CC[C@H]3C4=CC[C@@]4(C)[C@H](C(=O)O)[C@@](C)([C@H](C)C(C)C)CC[C@]34C)[C@H]2OC[C@](C)(N)C(C)C)c1 | < 0.03 µg/mL | – | – | –
16 µg/mL | 0.25 µg/mL (≈ 0.342 µM) | 0.003 µg/mL | – | – | CN[C@@](C)(CO[C@H]1[C@H](n2ncnc2-c2ccccn2)C[C@@]23COC[C@]1(C)[C@@H]2CC[C@H]1C3=CC[C@@]2(C)[C@H](C(=O)O)[C@@](C)([C@H](C)C(C)C)CC[C@]12C)C(C)C | < 0.03 µg/mL | – | – | –
2 µg/mL | < 0.03 µg/mL | 0.005 µg/mL | – | – | CC(C)[C@@H](C)[C@@]1(C)CC[C@]2(C)[C@H]3CC[C@@H]4[C@@]5(COC[C@@]4(C)[C@@H](OC[C@](C)(N)C(C)C)[C@H](n4ncnc4-c4cccnn4)C5)C3=CC[C@@]2(C)[C@@H]1C(=O)O | < 0.03 µg/mL | – | – | –
